Laboratory results published in ChEMBL document CHEMBL1125434, “Preparation and in vitro and in vivo evaluation of quinolones with selective activity against gram-positive organisms” (1992).
Values after ≈ are worked out from the molar mass of the structure shown.

Key:
Type in all cases: functional
Escherichia coli = assay: In vitro minimum inhibitory concentration against Escherichia coli Juhl using brain-heart infusion agar
Procedure, shortened: (§1)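 Overnight cultures were grown in BHI broth at 36 °C. Twofold dilutions of a 2000 µg/mL stock were made in BHI agar, giving 200–0.005 µg/mL. Plates received about 10^4 organisms and were incubated for 18 h at 36 °C. MIC was the lowest concentration with no visible growth on the plate.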

Staphylococcus aureus [1] = assay: In vitro minimum inhibitory concentration against Staphylococcus aureus CMX 553 using brain-heart infusion agar; procedure, shortened: as §1
Pseudomonas aeruginosa [2] = assay: In vitro minimum inhibitory concentration against Pseudomonas aeruginosa K799 / WT using brain-heart infusion agar; procedure, shortened: as §1
Streptococcus agalactiae = assay: In vitro minimum inhibitory concentration against Streptococcus agalactiae CMX 508 using brain-heart infusion agar; procedure, shortened: as §1
Staphylococcus aureus [3] = assay: In vitro minimum inhibitory concentrationp against Staphylococcus aureus ATCC 6538P using brain-heart infusion agar; procedure, shortened: as §1
Pseudomonas aeruginosa [4] = assay: In vitro minimum inhibitory concentration against Pseudomonas aeruginosa A5007 using brain-heart infusion agar; procedure, shortened: as §1
Enterococcus faecium = assay: In vitro minimum inhibitory concentration against Enterococcus faecium ATCC 8043 using brain-heart infusion agar; procedure, shortened: as §1
Klebsiella aerogenes = assay: In vitro minimum inhibitory concentration against Enterobacter aerogenes ATCC 13048 using brain-heart infusion agar; procedure, shortened: as §1
Streptococcus equinus = assay: In vitro minimum inhibitory concentration against Streptococcus bovis A5169 using brain-heart infusion agar; procedure, shortened: as §1
Streptococcus pyogenes = assay: In vitro minimum inhibitory concentration against Streptococcus pyogenes 930 using brain-heart infusion agar; procedure, shortened: as §1
[5] = tested on: Staphylococcus epidermidis; assay: In vitro minimum inhibitory concentration against Staphylococcus epidermidis 3159 using brain-heart infusion agar; procedure, shortened: as §1
Staphylococcus aureus [6] = assay: In vitro minimum inhibitory concentration against Staphylococcus aureus A 5177 using brain-heart infusion agar; procedure, shortened: as §1
Acinetobacter = assay: In vitro minimum inhibitory concentration against Acinetobacter CMX 669 using brain-heart infusion agar; procedure, shortened: as §1
Klebsiella pneumoniae = assay: In vitro minimum inhibitory concentration against Klebsiella pneumoniae 8045 using brain-heart infusion agar; procedure, shortened: as §1

**Q.** `NC1CCN(c2cc3c(cc2F)c(=O)c(C(=O)O)cn3-c2ccc(F)cc2F)CC1` was tested. Which MIC (Escherichia coli) did it give?
**A.** 0.1 µg/mL (≈ 0.24 µM)

**Q.** What about the MIC (Staphylococcus aureus [1]) of the same molecule?
**A.** 0.39 µg/mL (≈ 0.934 µM)

**Q.** And the MIC (Pseudomonas aeruginosa [2])?
**A.** 0.78 µg/mL (≈ 1.87 µM)

**Q.** And the MIC (Streptococcus agalactiae)?
**A.** 0.78 µg/mL (≈ 1.87 µM)

**Q.** And the MIC (Staphylococcus aureus [3])?
**A.** 0.1 µg/mL (≈ 0.24 µM)

**Q.** What about the MIC (Pseudomonas aeruginosa [4]) of the same molecule?
**A.** 0.78 µg/mL (≈ 1.87 µM)

**Q.** And the MIC (Enterococcus faecium)?
**A.** 0.78 µg/mL (≈ 1.87 µM)

**Q.** What about the MIC (Klebsiella aerogenes) of the same molecule?
**A.** 0.39 µg/mL (≈ 0.934 µM)

**Q.** And the MIC (Streptococcus equinus)?
**A.** 1.56 µg/mL (≈ 3.74 µM)

**Q.** And the MIC (Streptococcus pyogenes)?
**A.** 0.39 µg/mL (≈ 0.934 µM)

**Q.** And the MIC [5]?
**A.** 0.39 µg/mL (≈ 0.934 µM)

**Q.** And the MIC (Staphylococcus aureus [6])?
**A.** 0.39 µg/mL (≈ 0.934 µM)

**Q.** And the MIC (Acinetobacter)?
**A.** 0.78 µg/mL (≈ 1.87 µM)

**Q.** What about the MIC (Klebsiella pneumoniae) of the same molecule?
**A.** 0.1 µg/mL (≈ 0.24 µM)
